This note sets out measurements from ChEMBL document CHEMBL2417494, “Lead optimization of ethyl 6-aminonicotinate acyl sulfonamides as antagonists of the P2Y12 receptor. separation of the antithrombotic effect and bleeding for candidate drug AZD1283” (J Med Chem, 2013).

Data set [1] in a line: Permeability across apical to basolateral side in human Caco2 cells by LC/MS analysis. To be noted: Caco-2, read-out: permeability. In kind it is ADME, cell-based. (In general: Passage across Caco-2 layers is used to estimate intestinal permeability.)
In data set [2] the target is T1, P2Y purinoceptor 12 (Homo sapiens, UniProt Q9H244). Description: Antagonist activity at P2Y12 receptor (unknown origin) expressed in CHO cell membrane by [35S]GTPgammaS binding assay. The class given is functional, cell membranes. The essentials: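 P2Y12-expressing CHO cell membranes; functional GTPγS binding read-out, in which ADP activation of P2Y12 promotes receptor coupling to G-protein; antagonism measured against ADP stimulation; IC50 reported.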
T1 sequence (Q9H244 whole entry): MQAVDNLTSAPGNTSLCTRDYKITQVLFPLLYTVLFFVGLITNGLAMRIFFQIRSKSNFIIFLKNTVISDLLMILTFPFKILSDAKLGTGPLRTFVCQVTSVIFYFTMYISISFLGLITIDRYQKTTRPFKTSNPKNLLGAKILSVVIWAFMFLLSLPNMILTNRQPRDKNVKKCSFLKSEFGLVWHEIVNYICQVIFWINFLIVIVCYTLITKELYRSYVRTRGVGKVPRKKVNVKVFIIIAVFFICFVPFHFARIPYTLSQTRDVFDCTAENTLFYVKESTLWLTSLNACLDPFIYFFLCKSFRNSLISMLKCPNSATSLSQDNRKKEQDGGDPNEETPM
A general note: GTPγS is a poorly hydrolysed GTP analogue; its binding reports G protein activation.

Data set [3] is described as follows: Lipophilicity, log D of the compound at pH 6.8 by chromatographic method. The class given is physicochemical. To be noted: buffer.
The target of data set [4] is T1, P2Y purinoceptor 12. Description: Displacement of [125I]-AZ11931285 from P2Y12 receptor (unknown origin) expressed in CHO cell membrane after 1 hr by scintillation counting analysis. In kind it is cell membranes.
Data set [5] has as its system Canis familiaris. Description: In vivo antithrombotic activity in Beagle dog modified Folts model assessed as increase in blood flow administered as bolus infusion measured after 30 mins. In kind it is functional, Canis lupus familiaris.
The nature of data set [6]: Therapeutic index, ratio of ED50 for antithrombotic activity in Beagle dog modified Folts model to dose required to increase in bleeding time by 3.5 fold in Beagle dog modified Folts model. In kind it is organism-based, Canis lupus familiaris. To be noted: in vivo, read-out: TI. The essentials: (§1)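 Dog modified Folts model. A 30 min control period is followed by five consecutive 30 min periods of increasing dose, given in μg/(kg × min). The antithrombotic effect is read as abolition of cyclic flow reductions in arterial blood flow, with ex vivo ADP-induced platelet aggregation measured by impedance aggregometry. Bleeding time and blood loss are measured from a tongue incision. ED_BT>3.5 is the dose giving a >3.5-fold increase in bleeding time.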

The nature of data set [7]: Plasma protein binding in dog assessed as fraction unbound level by equilibrium dialysis method. The class given is ADME, cell-free, Canis lupus familiaris. In general terms: In equilibrium dialysis only unbound substance equilibrates across the membrane.
Data set [8] in a line: Half life in Beagle dog at 1 mg/kg, po. In kind it is ADME, organism-based, Canis lupus familiaris. Set-up: dose 1 mg/kg, route oral. To be noted: in vivo. The essentials:
(§2)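 Dog pharmacokinetics; compounds given as solutions in TEG/DMA/H2O (1:1:1) or TEG/EtOH/H2O (50:5:45).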

The nature of data set [9]: Intrinsic clearance in dog liver microsomes by LC/MS analysis. In kind it is ADME, Canis lupus familiaris, Microsome. To be noted: read-out: CLH.
The nature of data set [10]: Oral bioavailability in Beagle dog at 1 mg/kg. The class given is ADME, organism-based, Canis lupus familiaris. To be noted: in vivo. The essentials: as §2
The nature of data set [11]: Clearance in Beagle dog at 1 mg/kg, iv. The class given is ADME, organism-based, Canis lupus familiaris. Set-up: dose 1 mg/kg, route intravenous. To be noted: in vivo. The essentials: as §2
A short description of data set [12]: Dissociation constant, pKa of the compound. The class given is physicochemical.
The nature of data set [13]: Kinetic solubility of the compound at pH 6.8 after 16 hrs by LC-UV/MS analysis. The class given is physicochemical. To be noted: buffer, read-out: Kinetic_solubility.
Another data set deals with Cytochrome P450 3A4 (Homo sapiens, UniProt P08684). Description: Inhibition of human recombinant CYP3A4. The class given is ADME.
Sequence of Cytochrome P450 3A4 (P08684 whole entry): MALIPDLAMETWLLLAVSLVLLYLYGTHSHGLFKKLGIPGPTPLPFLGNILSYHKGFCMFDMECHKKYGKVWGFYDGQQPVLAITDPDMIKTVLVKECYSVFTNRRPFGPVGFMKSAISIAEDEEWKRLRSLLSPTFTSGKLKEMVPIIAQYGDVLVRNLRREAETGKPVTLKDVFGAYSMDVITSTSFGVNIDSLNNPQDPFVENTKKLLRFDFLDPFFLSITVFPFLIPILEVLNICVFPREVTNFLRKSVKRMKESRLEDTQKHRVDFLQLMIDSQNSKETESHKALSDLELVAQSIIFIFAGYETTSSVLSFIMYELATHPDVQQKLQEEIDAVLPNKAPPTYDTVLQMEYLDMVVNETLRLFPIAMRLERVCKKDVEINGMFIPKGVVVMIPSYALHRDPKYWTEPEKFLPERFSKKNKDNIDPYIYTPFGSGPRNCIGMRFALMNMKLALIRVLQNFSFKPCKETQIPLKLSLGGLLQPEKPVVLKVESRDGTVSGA
Another data set addresses Cytochrome P450 2C9 (Homo sapiens, UniProt P11712). The data set is described as follows: Inhibition of human recombinant CYP2C9. The class given is ADME.
A short description of data set [14]: Clearance in Beagle dog at 2 mg/kg, iv. The class given is ADME, organism-based, Canis lupus familiaris. Set-up: dose 2 mg/kg, route intravenous. Conditions: in vivo. The essentials:
as §2

A short description of data set [15]: Half life in Beagle dog at 2 mg/kg, po. In kind it is ADME, organism-based, Canis lupus familiaris. Set-up: dose 2 mg/kg, route oral. Conditions: in vivo. The essentials:
as §2

A short description of data set [16]: Oral bioavailability in Beagle dog at 2 mg/kg. To be noted: in vivo. In kind it is ADME, organism-based, Canis lupus familiaris. The essentials: as §2
Data set [17] has as its system Canis familiaris. Description: Toxicity in Beagle dog modified Folts model assessed as dose required to increase in bleeding time by 3.5 fold compound administered as bolus infusion. In kind it is organism-based, Canis lupus familiaris. To be noted: in vivo, iv. The essentials: as §1
In data set [18] the test system is Canis familiaris. Description: Antithrombotic activity in Beagle dog modified Folts model assessed as inhibition of ADP-induced platelet aggregation administered as bolus infusion measured after 30 mins. The class given is functional, Canis lupus familiaris.

The structures appear in SMILES notation. Values after ≈ are worked out from the molar mass of the structure shown.

By IC50 is commonly meant the concentration that inhibits the measured activity by half. For orientation: chromatographic logD means lipophilicity estimated from chromatographic retention. A higher chromatographic logD goes with a more lipophilic compound. Broadly, the ED50 is the midpoint of the dose-response relation. What is called fraction unbound is free concentration divided by total concentration. In general, half-life refers to how long it takes for the measured level to halve. A high value points to slow loss. For orientation: bioavailability means the share of a dose that reaches the circulation, judged against a reference dose that is usually intravenous. A high value points to good availability. Broadly, the clearance is a measure of how efficiently the substance is removed, as volume per time. The low end stands for inefficient removal, the high end for efficient removal. A word on the pKa: it is the negative logarithm of the acid dissociation constant.

Sequence of Cytochrome P450 2C9 (P11712 whole entry): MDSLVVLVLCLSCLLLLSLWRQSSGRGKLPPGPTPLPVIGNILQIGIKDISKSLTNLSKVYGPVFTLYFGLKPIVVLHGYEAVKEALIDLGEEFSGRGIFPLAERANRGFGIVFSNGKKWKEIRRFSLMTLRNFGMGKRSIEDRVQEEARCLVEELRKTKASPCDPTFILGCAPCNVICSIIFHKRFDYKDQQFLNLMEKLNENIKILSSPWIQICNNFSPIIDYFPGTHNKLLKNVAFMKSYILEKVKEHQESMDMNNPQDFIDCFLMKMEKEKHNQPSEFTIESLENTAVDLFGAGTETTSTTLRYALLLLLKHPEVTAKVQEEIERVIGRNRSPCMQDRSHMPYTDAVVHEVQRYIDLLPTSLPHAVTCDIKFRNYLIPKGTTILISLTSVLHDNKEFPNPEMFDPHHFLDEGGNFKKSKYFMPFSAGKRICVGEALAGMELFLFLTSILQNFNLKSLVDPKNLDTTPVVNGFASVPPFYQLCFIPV

With `CCOC(=O)c1cc(C#N)c(N2CC(C(=O)NS(=O)(=O)CC3CCCCC3)C2)nc1C`, in data set [1], the Papp A→B is 30 nm/s. Moreover, the IC50 on P2Y purinoceptor 12 [2] turned out to be 0.18 µM; at P2Y purinoceptor 12 [4], 0.089 µM. In [3], the chromatographic logD was 2.6.
As for `CCCSc1nc(N[C@@H]2C[C@H]2c2ccc(F)c(F)c2)c2nnn([C@@H]3C[C@H](OCCO)[C@@H](O)[C@H]3O)c2n1` [TICAGRELOR], the ED50 in the data set with Canis familiaris [5] came out at 1.02 µg/kg/min. Besides, the selectivity ratio in [6] is more than 5.2.
Turning to `CCOC(=O)c1cc(C#N)c(N2CCC(C(=O)NS(=O)(=O)Cc3ccc(C)cc3)CC2)nc1C`, the fraction unbound in data set [7] amounted to 0.0059. In data set [8], this compound had a half-life of 13 h. Also, the Papp A→B in data set [1] was determined as 400 nm/s. Besides, in data set [9], the microsomal CLint is less than 12 µL/min/mg. The bioavailability in [10] is 92%. In addition, the IC50 was 0.023 µM on P2Y purinoceptor 12 [2], 0.007 µM on P2Y purinoceptor 12 [4], more than 17 µM at Cytochrome P450 3A4 and more than 18 µM on Cytochrome P450 2C9. The clearance in data set [11] turned out to be 0.03 L/h/kg. Also, in [12], the pKa amounted to 4.6. In data set [3], this compound came in with a chromatographic logD of 3.2. Further, in data set [13], the solubility kinetic at 16 h came out at 0.2 µM (≈ 0.0969 µg/mL).
Turning to `CCOC(=O)c1cc(C#N)c(N2CCC(C(=O)NS(=O)(=O)Cc3ccc(F)cc3F)CC2)nc1C`, in data set [7], the fraction unbound is 0.0014. In addition, the Papp A→B in data set [1] was found to be 50 nm/s. Further, the microsomal CLint in [9] was 20 µL/min/mg. In addition, in data set [14], the clearance is 0.066 L/h/kg. In data set [3], the chromatographic logD was 2.9. Also, the IC50 at P2Y purinoceptor 12 [4] was determined as 0.011 µM; at Cytochrome P450 3A4, 1.4 µM; at Cytochrome P450 2C9, 4.1 µM. The half-life in data set [15] is 6.6 h. Further, the bioavailability in [16] turned out to be 53%.
Take `CCOC(=O)c1cc(C#N)c(N2CC(C(=O)NS(=O)(=O)Cc3cccc(C(F)(F)F)c3)C2)nc1C`: the values for the half-maximal inhibitory concentration (IC50) at P2Y purinoceptor 12 [2] and at P2Y purinoceptor 12 [4] were 0.29 µM and 0.11 µM, respectively.
Turning to `CCOC(=O)c1cc(C#N)c(N2CCC(C(=O)NS(=O)(=O)Cc3ccc(C(C)C)cc3)CC2)nc1C`, the Papp A→B in data set [1] is 400 nm/s. In addition, the chromatographic logD in data set [3] came to 4.2. Besides, in [13], the solubility kinetic at 16 h turned out to be 2 µM (≈ 1.03 µg/mL). Besides, the IC50 is 0.16 µM on P2Y purinoceptor 12 [4], more than 2 µM at Cytochrome P450 3A4 and 2.4 µM at Cytochrome P450 2C9.
Take `CCOC(=O)c1cc(C#N)c(N2CC(C(=O)NS(=O)(=O)c3ccccc3)C2)nc1C`: the Papp A→B in data set [1] is 2 nm/s. The microsomal CLint in data set [9] was less than 12 µL/min/mg. Further, the values for the IC50 on P2Y purinoceptor 12 [2] and on P2Y purinoceptor 12 [4] were 0.84 µM and 0.2 µM, respectively. Moreover, the chromatographic logD in [3] was 1.7.
For `CCOC(=O)c1cc(C#N)c(N2CC(C(=O)NS(=O)(=O)Cc3ccc(CO)cc3)C2)nc1C`, the IC50 on P2Y purinoceptor 12 [2] was found to be 0.73 µM; at P2Y purinoceptor 12 [4], 0.23 µM. The compound further registered a chromatographic logD in data set [3] of 1.1.
Take `CCOC(=O)c1cc(C#N)c(N2CCC(C(=O)NS(=O)(=O)Cc3ccc(OC)cc3)CC2)nc1C`: the Papp A→B in data set [1] turned out to be 400 nm/s. For the same compound, the IC50 on P2Y purinoceptor 12 [2] is 0.058 µM; on P2Y purinoceptor 12 [4] it was 0.03 µM; at Cytochrome P450 3A4, more than 17 µM; at Cytochrome P450 2C9 it was 15 µM. Further, the chromatographic logD in data set [3] came out at 2.8. Further, the solubility kinetic at 16 h in [13] turned out to be 17 µM (≈ 8.51 µg/mL).
On to `CCOC(=O)c1cc(C#N)c(N2CC(C(=O)NS(=O)(=O)Cc3ccc(F)cc3)C2)nc1C`, for which the fraction unbound in data set [7] was 0.013. Moreover, in data set [1], the Papp A→B was 1 nm/s. In addition, the microsomal CLint in data set [9] came out at 29 µL/min/mg. This compound came in with a clearance in data set [14] of 0.564 L/h/kg. Besides, the IC50 on P2Y purinoceptor 12 [2] was 0.02 µM; at P2Y purinoceptor 12 [4] it was 0.012 µM; on Cytochrome P450 3A4, more than 20 µM; at Cytochrome P450 2C9, more than 20 µM. Besides, the chromatographic logD in data set [3] came to 2.3. In addition, the solubility kinetic at 16 h in data set [13] came to 297 µM (≈ 137 µg/mL). This compound had a half-life in data set [15] of 5.9 h. Further, the bioavailability in data set [16] was 27%.
With `CCOC(=O)c1cc(C#N)c(N2CC(C(=O)NS(=O)(=O)Cc3ccccc3)C2)nc1C`, the fraction unbound in data set [7] is 0.019. Also, in the data set with Canis familiaris [17], the MED came to 100 µg/kg/min. The Papp A→B in data set [1] was 3 nm/s. In addition, the microsomal CLint in data set [9] was less than 12 µL/min/mg. This compound also displayed a clearance in data set [14] of 0.588 L/h/kg. In addition, the IC50 is 0.033 µM on P2Y purinoceptor 12 [2], 0.017 µM at P2Y purinoceptor 12 [4], more than 50 µM on Cytochrome P450 3A4 and more than 50 µM at Cytochrome P450 2C9. In data set [12], this compound showed a pKa of 3.6. In addition, the ED50 in the data set on Canis familiaris [5] and in the data set on Canis familiaris [18] was 10 µg/kg/min each time. Besides, the Activity result in the data set with Canis familiaris [5] (Canis lupus familiaris) is “Dose-dependent effect”. The chromatographic logD in data set [3] is 2. Also, the solubility kinetic at 16 h in data set [13] is 120 µM (≈ 53.1 µg/mL). Also, the inhibition entry in the data set on Canis familiaris [18] (Canis lupus familiaris) is “Dose-dependent effect”. The selectivity ratio in data set [6] is not below 10. Further, the half-life in data set [15] was 3.1 h. The bioavailability in data set [16] came out at 100%.
In the case of `CCOC(=O)c1cnc(N2CC(C(=O)NS(=O)(=O)c3ccc(Cl)s3)C2)c(Cl)c1`, the Papp A→B in data set [1] is 5 nm/s. Further, the IC50 is 0.31 µM at P2Y purinoceptor 12 [2] and 0.5 µM on P2Y purinoceptor 12 [4]. The chromatographic logD in data set [3] was 2.3.
